We go through 11 compounds from ChEMBL document CHEMBL1153760, “Identification and structure-activity relationships of chromene-derived selective estrogen receptor modulators for treatment of postmenopausal symptoms” (J Med Chem, 2009).

One series addresses Estrogen receptor beta (Homo sapiens, UniProt Q92731). Kind of series: Inhibition of fluormone ES2 binding to estrogen receptor beta after 1 hr by fluorescence polarization assay.
Series [1] addresses T1, Estrogen receptor (Homo sapiens, UniProt P03372).
T1 sequence (P03372 whole entry): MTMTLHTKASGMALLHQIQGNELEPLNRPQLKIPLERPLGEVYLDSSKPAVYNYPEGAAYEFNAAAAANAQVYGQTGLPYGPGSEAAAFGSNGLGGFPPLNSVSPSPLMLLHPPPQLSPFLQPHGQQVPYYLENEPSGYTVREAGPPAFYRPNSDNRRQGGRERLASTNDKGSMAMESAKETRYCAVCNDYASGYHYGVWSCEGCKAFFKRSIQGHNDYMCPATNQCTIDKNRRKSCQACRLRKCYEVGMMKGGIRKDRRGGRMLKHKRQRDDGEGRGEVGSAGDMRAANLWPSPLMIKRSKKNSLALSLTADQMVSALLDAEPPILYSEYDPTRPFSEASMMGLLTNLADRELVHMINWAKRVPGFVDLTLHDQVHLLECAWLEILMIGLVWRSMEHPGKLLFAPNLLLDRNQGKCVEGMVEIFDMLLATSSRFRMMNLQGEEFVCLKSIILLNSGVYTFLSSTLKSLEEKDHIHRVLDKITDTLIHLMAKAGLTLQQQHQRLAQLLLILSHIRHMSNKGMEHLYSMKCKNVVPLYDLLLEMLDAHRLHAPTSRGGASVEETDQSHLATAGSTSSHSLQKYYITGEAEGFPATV
In words: Displacement of radiolabeled estrogen from estrogen receptor alpha by scintillation counting.

The target of series [2] is T1, Estrogen receptor. In words: Antagonist activity at estrogen receptor in human Ishikawa cells assessed as 17-beta-estradiol-induced alkaline phosphatase activity after 3 days by chemiluminescence assay. It counts as functional, cell-based.
For series [3], the species on record is Rattus norvegicus. Kind of series: animal or person. It counts as functional. To be noted: Uterus, 72 h, route oral.
Series [4] is described as follows: Oral bioavailability in rat at 10 mg/kg administered as single dose by LC-MS/MS analysis. It counts as ADME, organism-based. To be noted: in vivo. In outline:
(§1)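 Single-dose rat pharmacokinetics. IV dosing at 1-3 mg/kg as a solution in 10% β-cyclodextrin; oral gavage at 10 mg/kg as a uniform suspension in 0.5% methylcellulose. Blood (0.5 mL) collected into heparinized tubes by orbital sinus puncture after dosing. Plasma extracted into acetonitrile with an internal standard and analysed by LC-MS-MS against standards to obtain PK parameters.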

Series [5] is described as follows: Cmax in rats after 10 mg/kg oral dose. It counts as ADME, organism-based. Set-up: dose 10 mg/kg, route oral. The note with it: rat, in vivo. In a few lines: as §1
The nature of series [6]: Tmax in rat at 10 mg/kg, po administered as single dose by LC-MS/MS analysis. It counts as ADME, organism-based. Set-up: dose 10 mg/kg, route oral. The note with it: in vivo. In outline:
as §1

A short description of series [7]: Half life in rat at 10 mg/kg, po administered as single dose by LC-MS/MS analysis. Set-up: dose 10 mg/kg, route oral. In kind it is ADME, organism-based. The note with it: in vivo. In a few lines:
as §1

Series [8] is described as follows: AUC in rat at 10 mg/kg, po administered as single dose by LC-MS/MS analysis. In kind it is ADME, organism-based. Set-up: dose 10 mg/kg, route oral. To be noted: plasma. In outline: as §1
For series [9], the system named is Rattus norvegicus. Kind of series: Uterotropic activity in rat assessed as stimulation of estrone-induced uterine weight at 1 mg/kg, po QD after 3 days. It counts as functional. The note with it: Uterus, 72 h.
For series [10], the system named is Rattus norvegicus. In words: Estrogenic activity in ovariectomized rat assessed as minor increase in uterine epithelial thickness at 1 mg/kg, po administered daily measured after 6 week by immunohistochemical analysis. It counts as functional, organism-based. Set-up: dose 1 mg/kg.
In series [11] the test system is Rattus norvegicus. Kind of series: Decrease in bone resorption in ovariectomized rat assessed as decrease in urine deoxypyridinoline level at 1 mg/kg, po administered daily measured after 6 weeks. It counts as functional, organism-based. Set-up: dose 1 mg/kg. In outline:
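Adult (>6 months) female rats, housed singly on a casein-based diet, ovariectomized under sterile conditions and anesthesia; 6-14 per group. From 24 h after surgery, daily oral gavage of an aqueous suspension in 0.5% Methocel for 2 or 6 weeks. […] Urine deoxypyridinoline measured as bone-resorption marker.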

Series [12] has as its system Rattus norvegicus. In words: Effect on bone turnover in ovariectomized rat assessed as prevention of tibial bone density at 1 mg/kg, po administered daily measured after 6 weeks by ex vivo peripheral quantitative computerized tomography. It counts as functional, organism-based. Set-up: dose 1 mg/kg.
For series [13], the system named is Rattus norvegicus. Kind of series: Increase in vaginal secretion in ovariectomized rat at 1 mg/kg, po administered daily measured after 2 weeks […]. In kind it is functional, organism-based. Set-up: dose 1 mg/kg. In a few lines: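 Ovariectomized adult female rats dosed daily by oral gavage (0.5% Methocel suspension) for 2 or 6 weeks from 24 h after surgery. Vaginal fluid collected with a cotton swab and its absolute weight determined per animal.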

The source made the active and inactive calls. The rule behind the calls is not given here.

Estrogen receptor beta, sequence (Q92731 whole entry): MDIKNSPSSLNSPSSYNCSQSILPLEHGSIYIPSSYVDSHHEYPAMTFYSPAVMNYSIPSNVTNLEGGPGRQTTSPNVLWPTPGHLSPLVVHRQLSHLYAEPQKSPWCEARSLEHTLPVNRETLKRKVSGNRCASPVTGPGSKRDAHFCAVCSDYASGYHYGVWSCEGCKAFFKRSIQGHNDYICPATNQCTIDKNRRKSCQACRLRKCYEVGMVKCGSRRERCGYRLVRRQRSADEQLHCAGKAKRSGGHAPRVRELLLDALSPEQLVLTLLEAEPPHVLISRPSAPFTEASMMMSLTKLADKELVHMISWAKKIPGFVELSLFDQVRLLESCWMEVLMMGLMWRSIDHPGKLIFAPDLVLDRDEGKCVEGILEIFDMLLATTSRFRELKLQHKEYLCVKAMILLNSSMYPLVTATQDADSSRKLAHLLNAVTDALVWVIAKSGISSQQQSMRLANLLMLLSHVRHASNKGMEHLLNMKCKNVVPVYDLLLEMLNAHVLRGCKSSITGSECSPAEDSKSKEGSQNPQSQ

A word on the IC50: it is the concentration that gives 50% inhibition. A word on the inhibition in vivo: it is the drop in the measured response relative to a control, in per cent. Take `Oc1ccc2c(c1)O[C@@H](c1ccc(OCCN3CCCCC3)cc1)C1=C2CCOc2cc(O)ccc21`: the IC50 amounted to 16 nM on Estrogen receptor beta, 3.4 nM at Estrogen receptor [1] and 32 nM on Estrogen receptor [2]. Moreover, in the series filed under Rattus norvegicus [3], the inhibition in vivo at 1 mg/kg is 88%.

With `Oc1ccc2c(c1)O[C@@H](c1cccc(OCCN3CCCCC3)c1)C1=C2CCOc2cc(O)ccc21`, the figures for the IC50 on Estrogen receptor beta, on Estrogen receptor [1] and on Estrogen receptor [2] were 200 nM, 190 nM and > 10000 nM, respectively. The inhibition in vivo at 1 mg/kg in the series listed under Rattus norvegicus [3] turned out to be 0%.

In the case of `COC(=O)COc1ccc(C2Oc3cc(O)ccc3C3=C2c2ccc(O)cc2OCC3)cc1` (stereo unspecified), the IC50 on Estrogen receptor beta is 16 nM; on Estrogen receptor [1] it was 4.8 nM; at Estrogen receptor [2] it was > 10000 nM. Moreover, the inhibition in vivo at 1 mg/kg in the series listed under Rattus norvegicus [3] worked out at 0%.

`Oc1ccc2c(c1)OCCC1=C2[C@H](c2ccc(OCCN3CCCCCC3)cc2)Oc2ccccc21`: the IC50 worked out at 22 nM at Estrogen receptor beta, 4.5 nM at Estrogen receptor [1] and 68 nM at Estrogen receptor [2]. Further, the inhibition in vivo at 1 mg/kg in the series listed under Rattus norvegicus [3] amounted to 28%.

For orientation: bioavailability means dose-corrected exposure relative to a reference, in per cent. The term Cmax denotes the maximum level reached in the sampled fluid or tissue. Usually Tmax stands for the time from dosing to the highest level. Broadly, the half-life is the time in which the quantity being followed falls by half. A lower half-life goes with fast loss. Broadly, the AUC is concentration integrated over time. On to `Oc1ccc2c(c1)O[C@H](c1ccc(OCCN3CCSCC3)cc1)C1=C2CCOc2cc(O)ccc21`, for which the IC50 came to 27 nM at Estrogen receptor beta, 1.2 nM on Estrogen receptor [1] and 87 nM at Estrogen receptor [2]. Besides, in the series filed under Rattus norvegicus [3], the inhibition in vivo at 1 mg/kg is 85%. Further, the bioavailability in [4] was found to be 9%. In addition, in [5], the peak level (Cmax) was 89 ng/mL. In addition, the Tmax in series [6] is 4.8 h. For the same compound, in series [7], the half-life was 317 min. Moreover, the area under the curve (AUC) in [8] came out at 1530 ng·h/mL.

`CCN(CC)CCOc1ccc([C@@H]2Oc3ccccc3C3=C2c2ccc(O)cc2OCC3)cc1`: the IC50 on Estrogen receptor beta turned out to be 28 nM; on Estrogen receptor [1] it was 9 nM; at Estrogen receptor [2], 133 nM. Moreover, in the series filed under Rattus norvegicus [3], the inhibition in vivo at 1 mg/kg was 30%. Also, the stimulation at 1 mg/kg in the series on Rattus norvegicus [9] was 100%.

Turning to `O=C1CCC(=O)N1CCCOc1ccc([C@@H]2Oc3cc(O)ccc3C3=C2c2ccc(O)cc2OCC3)cc1`, the IC50 at Estrogen receptor beta is 5.68 nM; on Estrogen receptor [1], 41 nM; at Estrogen receptor [2], > 10000 nM. For the same compound, the inhibition in vivo at 1 mg/kg in the series filed under Rattus norvegicus [3] amounted to 0%.

On to `OCCCOc1ccc(C2Oc3cc(O)ccc3C3=C2c2ccc(O)cc2OCC3)cc1` (stereo unspecified), for which the IC50 on Estrogen receptor beta is 44 nM; at Estrogen receptor [1] it was 326 nM; on Estrogen receptor [2], > 10000 nM. For the same compound, the inhibition in vivo at 1 mg/kg in the series listed under Rattus norvegicus [3] was 0%.

Regarding `O=C(c1ccc(OCCN2CCCCC2)cc1)c1c(-c2ccc(O)cc2)sc2cc(O)ccc12` [RALOXIFENE], the result in the series on Rattus norvegicus [10], with Rattus norvegicus [11] and in the series on Rattus norvegicus [12] was Active. The outcome with Rattus norvegicus [13] was inactive. In the series listed under Rattus norvegicus [3], the inhibition in vivo at 1 mg/kg is 105%.

As for `Oc1ccc2c(c1)OCCC1=C2[C@H](c2ccc(OCCN3CCCCC3)cc2)Oc2ccccc21`, the IC50 on Estrogen receptor beta was 24 nM; at Estrogen receptor [1] it was 4.2 nM; on Estrogen receptor [2] it was 150 nM. For the same compound, in the series filed under Rattus norvegicus [3], the inhibition in vivo at 1 mg/kg stood at 20%.

As to `Oc1ccc2c(c1)O[C@@H](c1ccc(OCCN3CCOCC3)cc1)C1=C2CCOc2cc(O)ccc21`, the IC50 on Estrogen receptor beta is 11 nM; on Estrogen receptor [1], 10 nM; on Estrogen receptor [2], > 10000 nM. Moreover, the inhibition in vivo at 1 mg/kg in the series filed under Rattus norvegicus [3] was 0%.
